The list is not random: actives were taken first. Their share in the collection is about 9.6%.
MT stabilizer = microtubule stabilizers in HeLa cells; AID 2205; 200,000 compounds, 0.83% hits; % tubulin-high responders, % at 10 µM; HeLa tubulin immunostaining HCS, 24 h; share of cells brighter than vehicle mean+2SD;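 active = plate Z-score above 3 for both tubulin-high and condensed-nucleus cell shares, with cell loss under 80%, at 10 µM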;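 note: anti alpha tubulin signal scored within the nucleus-defined area of each cell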
Lmaj promast = Leishmania major promastigote growth inhibition | AID 1063 | Leishmania major promastigotes, resazurin fluorescence viability | 200,000 compounds, 9% hits | inhibition, % at 10 µM; in the data active = inhibition above about 50%;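 note: promastigotes grown with compound for 44 hours at 28 °C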
bCat nuc transl = alters nuclear translocation of beta-catenin in HeLa cells. 190,000 compounds, 0.3% hits. nuclear translocation activity, % at 5 µM. AID 1665. immunofluorescence imaging;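 active = nuclear translocation activity above 50% at 5 µM, with a well cell count of 50 or more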;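 note: per-cell ratio of nuclear to cytoplasmic median beta-catenin stain intensity; plate controls were DMSO negative control for no effect and GSK-3 inhibitor IX positive control for full effect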
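Assay system: human HeLa cells, native beta-catenin; doses: 5 µM primary, 0.02–20 µM confirmation; incubation: compound treatment 24 h, 37°C, 5% CO2; technique: fluorescence imaging of beta-catenin antibody stain plus DAPI; measure: % activation, nuclear-to-cytoplasmic median beta-catenin signal ratio per cell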
BaF3 parental = reduces parental Ba/F3 cell viability, JAK2V617F counter-screen | 220,000 compounds, 1.1% hits | CellTiter-Glo ATP luminescence | inhibition, % at 5.6 µM | AID 1486;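 active = inhibition above a per-campaign cutoff, the mean inhibition of all tested compounds plus 3 SD, cut at about 27% in these data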;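 note: 0% = DMSO wells and 100% = JAK Inhibitor I control wells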
Ba/F3 V617F tox = loss of viability in JAK2V617F-driven Ba/F3 cells; 220,000 compounds, 1.1% hits; AID 1446; inhibition, % at 5.6 µM; Ba/F3 EpoR-JAK2V617F viability, ATP luminescence;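 active = inhibition above the campaign mean plus 3 SD over all tested compounds, cut at about 24% in these data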;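 note: cytokine-independent growth of Ba/F3 cells driven by EpoR plus mutant JAK2; 0% = DMSO-treated cells and 100% = JAK inhibitor I control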
APP 5UTR inh = APP translation inhibition | SH-SY5Y APP 5'UTR-luciferase reporter, luminescence | inhibition, % at 2 µM | 190,000 compounds, 0.82% hits | AID 1285;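 active = inhibition above a set limit, derived from the sample mean plus 3 SD, cut at about 45% in these data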
Active calls of the source: *; . = no result given; ! = not active in a repeat.

SMILES | MT stabilizer | Lmaj promast | bCat nuc transl | BaF3 parental | Ba/F3 V617F tox | APP 5UTR inh
CCOC(=O)/C=C1\SCC(=O)N1CC(=O)N1CCOCC1 | 4 | 1 | -1 | -1 | -1 | -7
O=C(CSc1ccc(Cl)cc1)N1CCN(c2c(Cl)cccc2[N+](=O)[O-])CC1 | 2 | 65* | 3 | 5 | 0 | -17
CCC(C(=O)OCC(=O)Nc1cccc(S(=O)(=O)NC2=NCCCCC2)c1)c1ccccc1 (configuration not stated) | 3 | -1 | -5 | 5 | -5 | -4
CCOC(=O)C1=C(C)NC(SCc2cc(=O)[nH][nH]2)=C(C#N)C1c1cccs1 (configuration not stated) | 4 | -11 | 0 | 1 | -5 | -4
CC(C)(C)c1ccc(S(=O)(=O)N2CCCCC2)cc1 | 4 | 92* | . | 3 | -1 | 6
CCCCN(C)C1CCN(C(=S)Nc2ccc(OCC)cc2)CC1 | 1 | 82* | 0 | 7 | 5 | -14
O=C(CNC(=O)c1ccccc1F)N/N=C/c1cc(Br)ccc1OCc1ccccc1 | 4 | 8 | 10 | 9 | 0 | -17
O=C(NNC(=S)Nc1ccc(F)cc1)c1cccc([N+](=O)[O-])c1 | . | . | -1 | -2 | -3 | .
O=C(COc1ccccc1)NC(=S)Nc1ccc2c(c1)Cc1ccccc1-2 | 3 | -1 | 0 | 10 | 5 | -31
COc1cc(CNCc2cccs2)ccc1OCc1cccs1 | 2 | 100* | 2 | -2 | 0 | 2
O=S(=O)(c1ccc(S(=O)(=O)N(Cc2ccccc2)Cc2ccco2)cc1)N1CCCC1 | 3 | -1 | . | 3 | -2 | 19
Cc1ccc(C)c(NC(=O)c2cccc(Oc3ccc([N+](=O)[O-])cc3Cl)c2)c1 | 8 | -4 | 62* | 6 | -2 | -5
Cc1occc1C(=O)Nc1nnc(-c2cccs2)s1 | 3 | -5 | 0 | 8 | -1 | -114
CCC(C)(C)NC(=O)c1ccc(S(=O)(=O)N2CCCCCC2)cc1 | 2 | -3 | -4 | 10 | 3 | -30
Cc1ccc(NC(=O)c2ccc(NCCCN3CCC(C)CC3)c([N+](=O)[O-])c2)cc1F | 4 | 84* | 0 | 9 | 4 | -16
CC(=O)Nc1ccc(NC(=O)C(C)Sc2nnc(-c3cccs3)o2)cc1 (configuration not stated) | . | . | -3 | -2 | -5 | .
CCC(OC(C)=O)c1cc2c(cc1[N+](=O)[O-])OCCO2 (configuration not stated) | 2 | 0 | 0 | 5 | 1 | 9
CSc1cccc(NC(=S)N2CCC(N(C)C3CCCC3)CC2)c1 | 5 | 85* | -1 | 8 | 1 | -12
CCCCCCCCCCn1ccc(=N)cc1 | . | . | 6 | 100* | 99* | .
O=[N+]([O-])c1ccc(Nc2ccc(F)cc2)nc1 | 4 | 1 | -1 | 2 | 5 | 3
COc1cc(/C=N/Nc2nc3ccccc3[nH]2)cc(OC)c1O | 3 | 22 | 0 | 5 | 0 | 10
CC1CCCN(C(=O)c2ccc3c(c2NCCO)C(=O)c2ccccc2C3=O)C1 (configuration not stated) | 1 | 91* | 1 | 3 | 1 | 12
CCOC(=O)c1c(C)[nH]c(C(=O)N2CCCC(C(=O)c3ccccc3OC)C2)c1C (configuration not stated) | . | . | -1 | 0 | 0 | .
O=C(CCC1CCCC1)N1CCN(C2CCCC2)CC1 | 1 | 94* | -4 | 4 | -4 | 6
CN(C)c1ccc(N=C/C=C2\N(C)c3ccccc3C2(C)C)cc1 | 1 | 101* | . | 11 | 2 | -143
SMILES | MT stabilizer | Lmaj promast | bCat nuc transl | BaF3 parental | Ba/F3 V617F tox | APP 5UTR inh
O=C(NCc1ccncc1)C(=O)NCC(c1ccco1)N1CCN(c2ccccc2F)CC1 (configuration not stated) | 1 | 52* | 2 | 7 | 2 | 3
O=C(Nc1cccc([N+](=O)[O-])c1)C1C2CC/C=C\CCC21 (configuration not stated) | . | . | 0 | -3 | -4 | .
COCCn1c(C)cc(C(=O)COC(=O)c2ccc[nH]c2=O)c1C | 3 | 57* | 0 | 0 | -3 | 2
O=C(NC1CCCCC1)C(c1ccc(F)cc1)N(Cc1ccccc1)C(=O)CN1C(=O)c2ccccc2S1(=O)=O (configuration not stated) | 4 | 58* | -3 | 8 | 1 | 11
CN1/C(=C\C=O)C(C)(C)c2ccccc21 | 7 | 11 | -4 | 49* | 39* | 10
CCOc1ccc(Br)cc1/C(C)=N\NC1=NCCN1 | 35* | 95* | 82* | 9 | 5 | 18

Assay outcomes: PubChem, several laboratories
